Screening results from PubChem BioAssay.
CR mimetic SO: lowers age-related superoxide in aged yeast cells. S. cerevisiae aged cells, superoxide DHE fluorescence; stronger effect = lower value. superoxide response (% of plate mean), % at 10 µM. hit rate 0.18% among 330,000;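 active means superoxide response under a set limit, about three screen SD below normal, cut at about 65% in these data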;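 further: yeast aged for seven days with compound at 30 °C before DHE staining; 100% = average MFI of all compound-treated wells on the plate with controls excluded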
UCH37 DUB inh: human UCH37 deubiquitinating enzyme inhibition; Q9Y5K5; purified proteasome/UCH37, Ub-AMC cleavage fluorescence; inhibition, % (no concentration beside the values); hit rate 0.33% among 330,000; AID 588478;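 active means mean inhibition over replicate wells above about 20%, limit read from the data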;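 further: 0% = compound-free wells with enzyme and 100% = wells lacking proteasome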
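Signal – fluorescence, ex 355 nm, em 460 nm · System – Proteasome-bound UCH37 · Input – 0.15 nM proteasome as dispensed · Timing – 30 min preincubation with enzyme, 25 min cleavage at room temperature · Read-out basis – percent inhibition of cleavage signal versus uninhibited and no-proteasome wells · Medium – Tris-HCl pH 7.4 with ATP-MgCl2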
NR1D1 modulator: Rev-erb alpha (human) modulation; Rev-erbα–FITC-DNA binding, fluorescence polarization, 90 min; hit rate 0.79% among 370,000; activity, % at 10 µM; P20393;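 active means activity above about 14%, limit read from the data; passing the limit was not always enough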;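 further: 0% = DMSO wells with 35 nM protein and 100% = DMSO wells with 750 nM protein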
Target sequence (P20393 whole entry, looked up): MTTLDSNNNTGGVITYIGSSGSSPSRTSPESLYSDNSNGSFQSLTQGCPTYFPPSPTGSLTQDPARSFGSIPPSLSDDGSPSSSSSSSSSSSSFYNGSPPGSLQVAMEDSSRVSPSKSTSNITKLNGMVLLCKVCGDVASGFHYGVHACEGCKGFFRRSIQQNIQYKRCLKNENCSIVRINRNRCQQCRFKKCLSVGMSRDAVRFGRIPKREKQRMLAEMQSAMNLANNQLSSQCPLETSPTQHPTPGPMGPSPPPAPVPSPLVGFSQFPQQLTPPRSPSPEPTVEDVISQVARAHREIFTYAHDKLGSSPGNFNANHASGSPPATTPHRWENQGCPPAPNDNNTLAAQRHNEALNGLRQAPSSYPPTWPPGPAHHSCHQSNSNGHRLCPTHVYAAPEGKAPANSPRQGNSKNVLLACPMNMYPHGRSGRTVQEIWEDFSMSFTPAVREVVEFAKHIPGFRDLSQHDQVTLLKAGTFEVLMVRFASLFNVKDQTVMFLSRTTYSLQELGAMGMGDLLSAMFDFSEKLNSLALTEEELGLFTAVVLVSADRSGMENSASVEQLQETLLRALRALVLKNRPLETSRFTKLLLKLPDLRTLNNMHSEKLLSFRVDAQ
MIN6 prolif-1: inducers of beta-cell replication in MIN6 cells | MIN6 cells proliferation, ATPlite luminescence, 48 h; cells starved in 0.2% serum; 100% = growth in 10% serum | proliferation, % at 10 µM | hit rate 0.29% among 330,000;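 active means compounds whose signal lies at least 3.5 SD above the mean of all wells on their plate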;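 further: 0% = DMSO-treated cells in low-serum medium and 100% = 10% serum control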
PG9 binder: binds the HIV-1 gp120 antibody PG9. TR-FRET gp120-PG9 antibody binding. inhibition, % at 6.7 µM. hit rate 0.43% among 360,000. AID 624416; in the data active means inhibition above about 8.5%
Rce1 inhib: blocks yeast Ras-converting enzyme. Q03530. yeast membranes, quenched prenylated peptide cleavage fluorescence. calls only. hit rate 0.27% among 290,000;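 active means fall in fluorescence gain of 50% or more versus controls, with final raw signal at or below 3038400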;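 further: plate controls were neutral control wells for no effect and wells lacking membranes for full effect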
MIN6 prolif-2: confirmation of inducers of beta-cell replication in MIN6 cells | 920 tested, under 10 active | MIN6 beta-cell proliferation, ATPlite luminescence, 48 h; cells kept in 0.2% serum; scaled between 0.2% and 10% serum | shares compounds with MIN6 prolif-1 | AID 463095 | proliferation increase, % at 50 µM;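 active means proliferation increase above 40% at any of the four tested concentrations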
The depositor's hits bear a star. Rows were chosen to be rich in hits. Some 1.9% of all compounds tested hit in one or more screens of this group.

O=C(N/N=C/c1cc([N+](=O)[O-])cc([N+](=O)[O-])c1O)/C(=C\c1cccs1)NC(=O)c1ccccc1 was read as CR mimetic SO 104, NR1D1 modulator 3, MIN6 prolif-1 0.0*, PG9 binder 0, Rce1 inhib inactive and MIN6 prolif-2 -4.
Screening O=[N+]([O-])c1ccc(-n2nnnc2CN2CCCCC2)cc1 returned CR mimetic SO 100, UCH37 DUB inh 3, NR1D1 modulator 3, MIN6 prolif-1 9.3*, PG9 binder -2, Rce1 inhib inactive and MIN6 prolif-2 6.
CCOCCCNc1nc(=S)[nH]c2cc(OC)c(OC)cc12 was read as CR mimetic SO 110, UCH37 DUB inh 0, NR1D1 modulator 3, MIN6 prolif-1 7.2*, PG9 binder 2, Rce1 inhib inactive and MIN6 prolif-2 0.
For Cc1ccc(S(=O)(=O)Nc2cc(S(=O)(=O)N3CCOCC3)ccc2NCC2CCCO2)cc1 (centres undefined) the results were CR mimetic SO 94, UCH37 DUB inh 0, NR1D1 modulator 3, MIN6 prolif-1 15*, PG9 binder 3 and MIN6 prolif-2 4.
`Cc1ccc(S(=O)(=O)NCC(=O)NC2CC2)cc1` gave CR mimetic SO 100, UCH37 DUB inh 2, NR1D1 modulator 0, MIN6 prolif-1 11*, PG9 binder 0, Rce1 inhib inactive and MIN6 prolif-2 0.
`O=S(=O)(c1ccccc1)N1CCN(c2nc(-c3cccs3)nc3ccccc23)CC1` gave CR mimetic SO 94, MIN6 prolif-1 -1 and Rce1 inhib inactive.
For CCNC(=S)NN=Cc1cc(C)ccc1C the results were UCH37 DUB inh 5.
`CCCCC(=O)Nc1ccccc1C#N` gave CR mimetic SO 98, UCH37 DUB inh 1, NR1D1 modulator -2, MIN6 prolif-1 5.8*, PG9 binder 1, Rce1 inhib inactive and MIN6 prolif-2 -1.
Screening CCN1CCN(c2sc(S(C)(=O)=O)nc2S(=O)(=O)c2ccc(C)cc2)CC1 returned CR mimetic SO 128, UCH37 DUB inh 6, NR1D1 modulator -1, MIN6 prolif-1 16*, PG9 binder -1, Rce1 inhib inactive and MIN6 prolif-2 -3.
`COC(=O)C1SCC2C(=O)N(Cc3ccc(Cl)cc3)CC(=O)N21` (centres undefined) gave CR mimetic SO 101, UCH37 DUB inh 16, NR1D1 modulator -2, MIN6 prolif-1 3, PG9 binder -1 and Rce1 inhib inactive.
COC(=O)c1cc2ccsc2n1CC(=O)N1CCCc2ccccc21 was read as CR mimetic SO 92, UCH37 DUB inh 2, NR1D1 modulator 1, MIN6 prolif-1 -2, PG9 binder -1 and Rce1 inhib inactive.
Screening COc1ccc2c3c(cccc13)C(=O)N(O)C2=O returned CR mimetic SO 83, UCH37 DUB inh -65, NR1D1 modulator -3, PG9 binder -1 and Rce1 inhib inactive.
CCC(C)C(C)=NNC(=O)c1ccccc1OCCOc1ccccc1 (centres undefined) was read as UCH37 DUB inh 6.
`O=C(O)CNC(=S)N(Cc1ccc(F)cc1)C1CCCCC1` gave CR mimetic SO 97, UCH37 DUB inh 7, NR1D1 modulator 3, MIN6 prolif-1 8.2*, PG9 binder 1, Rce1 inhib inactive and MIN6 prolif-2 -2.
For CCCN1Cc2cccc(C(=O)NCCc3ccccc3)c2C1=O the results were CR mimetic SO 104, NR1D1 modulator 6, MIN6 prolif-1 11*, PG9 binder 2, Rce1 inhib inactive and MIN6 prolif-2 -2.
For O=C1CSC(=S)N1N=Cc1c(F)cccc1Cl the results were NR1D1 modulator 3 and PG9 binder 0.
CCCC(=O)Nc1nn(CC)c2nc3ccc(C)cc3cc12 was read as CR mimetic SO 88, NR1D1 modulator -1, MIN6 prolif-1 9.5*, PG9 binder -7, Rce1 inhib inactive and MIN6 prolif-2 1.
CC(C)N1CCN(Cc2ccc(-c3ccccc3)cc2)CC1CCO (centres undefined) was read as CR mimetic SO 95, UCH37 DUB inh 3, NR1D1 modulator 5, MIN6 prolif-1 0, PG9 binder 0 and Rce1 inhib inactive.
`CC(C)C[C@H](NC(=O)NCc1ccc(Cl)cc1)C(=O)O` gave CR mimetic SO 102, UCH37 DUB inh 5, NR1D1 modulator -3, MIN6 prolif-1 10*, PG9 binder 1, Rce1 inhib inactive and MIN6 prolif-2 -2.
`CCCOc1cccc(C2/C(=C(/O)c3ccc4c(c3)CC(C)O4)C(=O)C(=O)N2CCN2CCOCC2)c1` (centres undefined) gave CR mimetic SO 116, UCH37 DUB inh 9, NR1D1 modulator -2, MIN6 prolif-1 3, PG9 binder 5 and Rce1 inhib inactive.
For N=c1c2c(-c3ccccc3)c(-c3ccccc3)n(Cc3ccccc3)c2ncn1CCCn1ccnc1 the results were CR mimetic SO 109, UCH37 DUB inh 24*, NR1D1 modulator 3, MIN6 prolif-1 -7, PG9 binder 0 and Rce1 inhib inactive.
Screening CSc1ncccc1C(=O)OCC(=O)NCCc1ccccc1 returned CR mimetic SO 106, UCH37 DUB inh 4, NR1D1 modulator -3, MIN6 prolif-1 -3 and PG9 binder -1.
`CC1=CN2C(=NC(=O)CC2(C)C(=O)N(CC(=O)NC2CCCC2)Cc2ccccc2)C=C1` (centres undefined) gave CR mimetic SO 102, UCH37 DUB inh inactive, NR1D1 modulator 4, MIN6 prolif-1 -1, PG9 binder -2 and Rce1 inhib inconclusive.
For COc1ccc(S(=O)(=O)N2CCN(c3cc(-c4ccccc4)nc4ncnn34)CC2)cc1 the results were CR mimetic SO 111, UCH37 DUB inh -24, NR1D1 modulator 6, MIN6 prolif-1 -5, PG9 binder -1 and Rce1 inhib inactive.
`CS(=O)(=O)N1CCCC(C(=O)NCCN2CCC(Cc3ccccc3)CC2)C1` (centres undefined) gave CR mimetic SO 108, UCH37 DUB inh 2, NR1D1 modulator 4, MIN6 prolif-1 5.4*, PG9 binder 0, Rce1 inhib inactive and MIN6 prolif-2 -5.
For O=c1c(=Cc2ccc([N+](=O)[O-])cc2)sc2n1CCCN=2 the results were UCH37 DUB inh 4.
Screening COc1ccc(N2CCN(C(=O)COc3ccc(S(=O)(=O)N4CCOCC4)cc3C)CC2)cc1 returned CR mimetic SO 93, UCH37 DUB inh 2, NR1D1 modulator 4, MIN6 prolif-1 0.0*, PG9 binder 1, Rce1 inhib inactive and MIN6 prolif-2 5.
O=S(=O)(c1cccc2nsnc12)N1CCOCC1 was read as CR mimetic SO 98, UCH37 DUB inh -1, NR1D1 modulator 1, MIN6 prolif-1 -4, PG9 binder 1 and Rce1 inhib inactive.
COc1ccc(C(=O)N=C2CCC(C#N)=C3c4cc(OC)c(OC)cc4CCN23)cc1 was read as CR mimetic SO 117, UCH37 DUB inh 3, NR1D1 modulator 2, MIN6 prolif-1 7.2*, PG9 binder -3 and Rce1 inhib inactive.
`Brc1cccc(-c2nnc(SCc3ccon3)n2-c2ccccc2)c1` gave CR mimetic SO 99, UCH37 DUB inh -2, NR1D1 modulator 2, MIN6 prolif-1 12*, PG9 binder 0, Rce1 inhib inactive and MIN6 prolif-2 -6.
